Reference: ChEMBL document CHEMBL4823277, “Novel chalcone-conjugated, multi-flexible end-group coumarin thiazole hybrids as potential antibacterial repressors against methicillin-resistant Staphylococcus aureus” (Eur J Med Chem, 2021)
Converted amounts (≈) assume the structure as drawn.

Columns and labels:
Type in all cases: functional
Pseudomonas aeruginosa [1] = test: Antibacterial activity against Pseudomonas aeruginosa ATCC 27853 by microbroth dilution method
Enterococcus faecalis [2] = test: Antibacterial activity against Enterococcus faecalis by microbroth dilution method
Staphylococcus aureus [3] = test: Antibacterial activity against Staphylococcus aureus ATCC 25923 by microbroth dilution method
Escherichia coli [4] = test: Antibacterial activity against Escherichia coli ATCC 25922 by microbroth dilution method
Staphylococcus aureus [5] = test: Antibacterial activity against Staphylococcus aureus ATCC 29213 by microbroth dilution method
Staphylococcus aureus [6] = test: Antibacterial activity against methicillin-resistant Staphylococcus aureus N315 by microbroth dilution method
How it was run: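 Minimum inhibitory concentration against MRSA N315 determined by micro broth dilution in microdilution plates.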

Pseudomonas aeruginosa [7] = test: Antibacterial activity against Pseudomonas aeruginosa by microbroth dilution method
Escherichia coli [8] = test: Antibacterial activity against Escherichia coli by microbroth dilution method
Acinetobacter baumannii = test: Antibacterial activity against Acinetobacter baumannii by microbroth dilution method
Staphylococcus aureus [9] = test: Antibacterial activity against Staphylococcus aureus by microbroth dilution method
Klebsiella pneumoniae [10] = test: Antibacterial activity against Klebsiella pneumonia by microbroth dilution method
Staphylococcus aureus [11] = test: Potentiation of (Z)-4-((bis(2-hydroxyethyl)amino)methyl)-7-((1-(4-methoxyphenyl)-3-oxo-3-(thiazol-2-yl)prop-1-en-2-yl)oxy)-2H-chromen-2-one-induced antibacterial activity against methicillin resistant Staphylococcus aureus N315 assessed as (Z)-4-((bis(2-hydroxyethyl)amino)methyl)-7-((1-(4-methoxyphenyl)-3-oxo-3-(thiazol-2-yl)prop-1-en-2-yl)oxy)-2H-chromen-2-one MIC
Escherichia coli [12] = test: Potentiation of (Z)-4-((bis(2-hydroxyethyl)amino)methyl)-7-((1-(4-methoxyphenyl)-3-oxo-3-(thiazol-2-yl)prop-1-en-2-yl)oxy)-2H-chromen-2-one-induced antibacterial activity against Escherichia coli assessed as (Z)-4-((bis(2-hydroxyethyl)amino)methyl)-7-((1-(4-methoxyphenyl)-3-oxo-3-(thiazol-2-yl)prop-1-en-2-yl)oxy)-2H-chromen-2-one MIC
Enterococcus faecalis [13] = test: Potentiation of (Z)-4-((bis(2-hydroxyethyl)amino)methyl)-7-((1-(4-methoxyphenyl)-3-oxo-3-(thiazol-2-yl)prop-1-en-2-yl)oxy)-2H-chromen-2-one-induced antibacterial activity against Enterococcus faecalis assessed as (Z)-4-((bis(2-hydroxyethyl)amino)methyl)-7-((1-(4-methoxyphenyl)-3-oxo-3-(thiazol-2-yl)prop-1-en-2-yl)oxy)-2H-chromen-2-one MIC
Klebsiella pneumoniae [14] = test: Potentiation of(Z)-4-((bis(2-hydroxyethyl)amino)methyl)-7-((1-(4-methoxyphenyl)-3-oxo-3-(thiazol-2-yl)prop-1-en-2-yl)oxy)-2H-chromen-2-one-induced antibacterial activity against Klebsiella pneumoniae assessed as (Z)-4-((bis(2-hydroxyethyl)amino)methyl)-7-((1-(4-methoxyphenyl)-3-oxo-3-(thiazol-2-yl)prop-1-en-2-yl)oxy)-2H-chromen-2-one MIC

Structure (SMILES) | MIC (Pseudomonas aeruginosa [1]) | MIC (Enterococcus faecalis [2]) | MIC (Staphylococcus aureus [3]) | MIC (Escherichia coli [4]) | MIC (Staphylococcus aureus [5]) | MIC (Staphylococcus aureus [6]) | MIC (Pseudomonas aeruginosa [7]) | MIC (Escherichia coli [8]) | MIC (Acinetobacter baumannii) | MIC (Staphylococcus aureus [9]) | MIC (Klebsiella pneumoniae [10]) | MIC (Staphylococcus aureus [11]) | MIC (Escherichia coli [12]) | MIC (Enterococcus faecalis [13]) | MIC (Klebsiella pneumoniae [14])
O=C(/C(=C/c1ccc(Br)cc1)Oc1ccc2c(CN(CCO)CCO)cc(=O)oc2c1)c1nccs1 | 1090 µM (≈ 621 µg/mL) | 136 µM (≈ 77.7 µg/mL) | 272 µM (≈ 155 µg/mL) | 543 µM (≈ 310 µg/mL) | 272 µM (≈ 155 µg/mL) | 136 µM (≈ 77.7 µg/mL) | 272 µM (≈ 155 µg/mL) | 1090 µM (≈ 621 µg/mL) | 543 µM (≈ 310 µg/mL) | 68 µM (≈ 38.9 µg/mL) | 1090 µM (≈ 621 µg/mL) |  |  |  | 
O=C(COc1ccc2c(CN(CCO)CCO)cc(=O)oc2c1)c1nccs1 | 1270 µM (≈ 512 µg/mL) | 316 µM (≈ 128 µg/mL) | 633 µM (≈ 256 µg/mL) | 633 µM (≈ 256 µg/mL) | 1270 µM (≈ 512 µg/mL) | 20 µM (≈ 8.09 µg/mL) | 633 µM (≈ 256 µg/mL) | 316 µM (≈ 128 µg/mL) | 633 µM (≈ 256 µg/mL) | 316 µM (≈ 128 µg/mL) | 316 µM (≈ 128 µg/mL) |  |  |  | 
CCn1cc(/C=C(\Oc2ccc3c(CN(CCO)CCO)cc(=O)oc3c2)C(=O)c2nccs2)c2ccccc21 | 57 µM (≈ 31.9 µg/mL) | 14 µM (≈ 7.84 µg/mL) | 7 µM (≈ 3.92 µg/mL) | 229 µM (≈ 128 µg/mL) | 57 µM (≈ 31.9 µg/mL) | 114 µM (≈ 63.8 µg/mL) | 114 µM (≈ 63.8 µg/mL) | 229 µM (≈ 128 µg/mL) | 57 µM (≈ 31.9 µg/mL) | 29 µM (≈ 16.2 µg/mL) | 229 µM (≈ 128 µg/mL) |  |  |  | 
Cc1ccc(/C=C(\Oc2ccc3c(CN(CCO)CCO)cc(=O)oc3c2)C(=O)c2nccs2)cc1 | 505 µM (≈ 256 µg/mL) | 63 µM (≈ 31.9 µg/mL) | 63 µM (≈ 31.9 µg/mL) | 126 µM (≈ 63.8 µg/mL) | 126 µM (≈ 63.8 µg/mL) | 63 µM (≈ 31.9 µg/mL) | 253 µM (≈ 128 µg/mL) | 16 µM (≈ 8.11 µg/mL) | 253 µM (≈ 128 µg/mL) | 126 µM (≈ 63.8 µg/mL) | 63 µM (≈ 31.9 µg/mL) |  |  |  | 
O=C(/C(=C/c1ccc(Cl)cc1)Oc1ccc2c(CN(CCO)CCO)cc(=O)oc2c1)c1nccs1 | 243 µM (≈ 128 µg/mL) | 243 µM (≈ 128 µg/mL) | 243 µM (≈ 128 µg/mL) | 486 µM (≈ 256 µg/mL) | 243 µM (≈ 128 µg/mL) | 121 µM (≈ 63.8 µg/mL) | 61 µM (≈ 32.1 µg/mL) | 486 µM (≈ 256 µg/mL) | 243 µM (≈ 128 µg/mL) | 243 µM (≈ 128 µg/mL) | 486 µM (≈ 256 µg/mL) |  |  |  | 
O=C(/C(=C/c1ccc(Cl)cc1Cl)Oc1ccc2c(CN(CCO)CCO)cc(=O)oc2c1)c1nccs1 | 228 µM (≈ 128 µg/mL) | 228 µM (≈ 128 µg/mL) | 456 µM (≈ 256 µg/mL) | 456 µM (≈ 256 µg/mL) | 456 µM (≈ 256 µg/mL) | 7 µM (≈ 3.93 µg/mL) | 114 µM (≈ 64 µg/mL) | 228 µM (≈ 128 µg/mL) | 114 µM (≈ 64 µg/mL) | 228 µM (≈ 128 µg/mL) | 228 µM (≈ 128 µg/mL) |  |  |  | 
O=C(/C(=C/c1ccccc1Cl)Oc1ccc2c(CN(CCO)CCO)cc(=O)oc2c1)c1nccs1 | 243 µM (≈ 128 µg/mL) | 121 µM (≈ 63.8 µg/mL) | 486 µM (≈ 256 µg/mL) | 243 µM (≈ 128 µg/mL) | 486 µM (≈ 256 µg/mL) | 61 µM (≈ 32.1 µg/mL) | 486 µM (≈ 256 µg/mL) | 972 µM (≈ 512 µg/mL) | 486 µM (≈ 256 µg/mL) | 121 µM (≈ 63.8 µg/mL) | 972 µM (≈ 512 µg/mL) |  |  |  | 
O=C(/C(=C/c1ccc([N+](=O)[O-])cc1)Oc1ccc2c(CN(CCO)CCO)cc(=O)oc2c1)c1nccs1 | 238 µM (≈ 128 µg/mL) | 119 µM (≈ 64 µg/mL) | 60 µM (≈ 32.3 µg/mL) | 119 µM (≈ 64 µg/mL) | 119 µM (≈ 64 µg/mL) | 7 µM (≈ 3.76 µg/mL) | 476 µM (≈ 256 µg/mL) | 119 µM (≈ 64 µg/mL) | 238 µM (≈ 128 µg/mL) | 119 µM (≈ 64 µg/mL) | 238 µM (≈ 128 µg/mL) |  |  |  | 
O=C(/C(=C/c1ccc(F)cc1)Oc1ccc2c(CN(CCO)CCO)cc(=O)oc2c1)c1nccs1 | 251 µM (≈ 128 µg/mL) | 125 µM (≈ 63.8 µg/mL) | 251 µM (≈ 128 µg/mL) | 251 µM (≈ 128 µg/mL) | 251 µM (≈ 128 µg/mL) | 125 µM (≈ 63.8 µg/mL) | 1000 µM (≈ 512 µg/mL) | 1000 µM (≈ 512 µg/mL) | 251 µM (≈ 128 µg/mL) | 125 µM (≈ 63.8 µg/mL) | 251 µM (≈ 128 µg/mL) |  |  |  | 
O=C(/C(=C/c1c[nH]c2ccccc12)Oc1ccc2c(CN(CCO)CCO)cc(=O)oc2c1)c1nccs1 | 482 µM (≈ 256 µg/mL) | 60 µM (≈ 31.9 µg/mL) | 120 µM (≈ 63.8 µg/mL) | 241 µM (≈ 128 µg/mL) | 120 µM (≈ 63.8 µg/mL) | 15 µM (≈ 7.97 µg/mL) | 241 µM (≈ 128 µg/mL) | 241 µM (≈ 128 µg/mL) | 482 µM (≈ 256 µg/mL) | 120 µM (≈ 63.8 µg/mL) | 60 µM (≈ 31.9 µg/mL) |  |  |  | 
O=C(/C(=C/c1ccccc1)Oc1ccc2c(CN(CCO)CCO)cc(=O)oc2c1)c1nccs1 | 520 µM (≈ 256 µg/mL) | 130 µM (≈ 64 µg/mL) | 1040 µM (≈ 512 µg/mL) | 260 µM (≈ 128 µg/mL) | 1040 µM (≈ 512 µg/mL) | 130 µM (≈ 64 µg/mL) | 520 µM (≈ 256 µg/mL) | 1040 µM (≈ 512 µg/mL) | 1040 µM (≈ 512 µg/mL) | 260 µM (≈ 128 µg/mL) | 1040 µM (≈ 512 µg/mL) |  |  |  | 
O=C(/C(=C/c1c[nH]c2cc(Cl)ccc12)Oc1ccc2c(CN(CCO)CCO)cc(=O)oc2c1)c1nccs1 | 113 µM (≈ 64 µg/mL) | 57 µM (≈ 32.3 µg/mL) | 57 µM (≈ 32.3 µg/mL) | 226 µM (≈ 128 µg/mL) | 57 µM (≈ 32.3 µg/mL) | 57 µM (≈ 32.3 µg/mL) | 226 µM (≈ 128 µg/mL) | 226 µM (≈ 128 µg/mL) | 113 µM (≈ 64 µg/mL) | 113 µM (≈ 64 µg/mL) | 57 µM (≈ 32.3 µg/mL) |  |  |  | 
Cc1ccc2c(/C=C(\Oc3ccc4c(CN(CCO)CCO)cc(=O)oc4c3)C(=O)c3nccs3)c[nH]c2c1 | 59 µM (≈ 32.2 µg/mL) | 15 µM (≈ 8.18 µg/mL) | 7 µM (≈ 3.82 µg/mL) | 235 µM (≈ 128 µg/mL) | 117 µM (≈ 63.8 µg/mL) | 117 µM (≈ 63.8 µg/mL) | 117 µM (≈ 63.8 µg/mL) | 235 µM (≈ 128 µg/mL) | 117 µM (≈ 63.8 µg/mL) | 29 µM (≈ 15.8 µg/mL) | 235 µM (≈ 128 µg/mL) |  |  |  | 
CCn1cc(C(=O)O)c(=O)c2cc(F)c(N3CCNCC3)cc21 [NORFLOXACIN] | 3 µM (≈ 0.958 µg/mL) | 25 µM (≈ 7.98 µg/mL) | 3 µM (≈ 0.958 µg/mL) | 25 µM (≈ 7.98 µg/mL) | 6 µM (≈ 1.92 µg/mL) | 25 µM (≈ 7.98 µg/mL) | 25 µM (≈ 7.98 µg/mL) | 50 µM (≈ 16 µg/mL) | 25 µM (≈ 7.98 µg/mL) | 6 µM (≈ 1.92 µg/mL) | 13 µM (≈ 4.15 µg/mL) | 0.781 10^-3mM | 0.781 10^-3mM | 0.781 10^-3mM | 0.203 10^-3mM
